{"data": "Published values of several laboratories", "SIGMAR1": "Sigma non-opioid intracellular receptor 1 (SIGMAR1, Homo sapiens, UniProt Q99720)", "PFF0160c": "Dihydroorotate dehydrogenase (quinone), mitochondrial (PFF0160c, Plasmodium falciparum, UniProt Q08210)", "Nectin-4": "Nectin-4 (Homo sapiens, UniProt Q96NY8)", "PFF0160c E182D": "Dihydroorotate dehydrogenase (quinone), mitochondrial (PFF0160c, Plasmodium falciparum, UniProt Q08210, E182D)", "note": "Lines come from different studies, so protocols differ."}
{"SMILES": "CN(C)CC[C@@H](c1ccc(Cl)cc1)c1ccccn1", "target": "SIGMAR1", "test": "ligand displacement, radioligand", "endpoint": "Ki", "value": "1990 nM"}
{"SMILES": "COCC(C)n1c(SCC(=O)Nc2cc(C(F)(F)F)ccc2Cl)nc2ccccc2c1=O (stereo not drawn)", "target": "PFF0160c", "test": "enzyme activity, inhibitor, absorbance", "endpoint": "IC50", "value": "626 nM"}
{"SMILES": "CCCC[C@@H]1NC(=O)[C@H](Cc2ccc(O)cc2)NC(=O)[C@@H]2CCCN2C(=O)[C@H](CCC(=O)O)NC(=O)[C@H](C)NC(=O)[C@H](Cc2ccccc2)NC(=O)[C@@H]2CSCCC(=O)N3CN(CN(C3)C(=O)CCSC[C@H](NC(C)=O)C(=O)N[C@@H](CC(C)(C)C)C(=O)N3CCC[C@H]3C(=O)N[C@@H](CCC(=O)O)C(=O)N[C@H](CCCCNC(=O)CCc3cn(CCOCCOCCOCCOCCOCCC(=O)N[C@H]4CSCCC(=O)N5CN6CN(C5)C(=O)CCSC[C@H](NC(=O)[C@@H](CC(=O)O)NC(=O)[C@H](Cc5cccc7ccccc57)NC(=O)[C@@H]5CCCN5C4=O)C(=O)N[C@@H](CCSC)C(=O)N[C@@H](CCCCNC(=N)N)C(=O)N[C@@H](CC(=O)O)C(=O)N[C@@H](Cc4c[nH]c5ccccc45)C(=O)N[C@@H](CO)C(=O)N[C@@H]([C@@H](C)O)C(=O)N4CCC[C@H]4C(=O)N4C[C@H](O)C[C@H]4C(=O)N[C@@H](Cc4c[nH]c5ccccc45)C(=O)N[C@H](C(N)=O)CSCCC6=O)nn3)C(=O)N3CCC[C@H]3C(=O)N[C@@H](Cc3ccc(O)cc3)C(=O)N2)C(=O)CCSC[C@@H](C(N)=O)NC1=O", "target": "Nectin-4", "test": "binding, SPR", "endpoint": "Kd", "value": "2.5 nM"}
{"SMILES": "CC(CN1c2ccccc2Sc2ccccc21)N(C)C (stereo not drawn)", "target": "SIGMAR1", "test": "ligand displacement, radioligand", "endpoint": "Ki", "value": "433 nM"}
{"SMILES": "CCCC[C@@H]1NC(=O)[C@H](Cc2ccc(O)cc2)NC(=O)[C@@H]2CCCN2C(=O)[C@H](CC(=O)O)NC(=O)[C@H](C)NC(=O)[C@H](Cc2ccccc2)NC(=O)[C@@H]2CSCCC(=O)N3CN(CN(C3)C(=O)CCSC[C@@H](C(=O)N[C@@H](CNC(=O)CCOCCOCCOCCOCCOCCn3cc(CCC(=O)N[C@H]4CSCCC(=O)N5CN6CN(C5)C(=O)CCSC[C@H](NC(=O)[C@@H](CC(=O)O)NC(=O)[C@H](Cc5cccc7ccccc57)NC(=O)[C@@H]5CCCN5C4=O)C(=O)N[C@@H](CCSC)C(=O)N[C@@H](CCCCNC(=N)N)C(=O)N[C@@H](CC(=O)O)C(=O)N[C@@H](Cc4c[nH]c5ccccc45)C(=O)N[C@@H](CO)C(=O)N[C@@H]([C@@H](C)O)C(=O)N4CCC[C@H]4C(=O)N4C[C@H](O)C[C@H]4C(=O)N[C@@H](Cc4c[nH]c5ccccc45)C(=O)N[C@H](C(N)=O)CSCCC6=O)nn3)C(N)=O)NC1=O)C(=O)CCSC[C@H](NC(C)=O)C(=O)N[C@@H](CC(C)(C)C)C(=O)N1CCC[C@H]1C(=O)N[C@@H](CCC(=O)O)C(=O)N[C@H](C)C(=O)N1CCC[C@H]1C(=O)N[C@@H](Cc1ccc(O)cc1)C(=O)N2", "target": "Nectin-4", "test": "binding, SPR", "endpoint": "Kd", "value": "1.1 nM"}
{"SMILES": "Cc1cccc(C(=O)N2CCN(Cc3cccc(NC(=O)c4cccs4)c3)CC2)c1", "target": "PFF0160c E182D", "test": "enzyme activity, inhibitor, absorbance", "endpoint": "IC50", "value": "6610 nM"}
{"SMILES": "Cc1c2ccncc2c(C)c2c1[nH]c1ccccc12", "target": "SIGMAR1", "test": "ligand displacement, radioligand", "endpoint": "Ki", "value": "> 10000 nM"}
{"SMILES": "C/C(=C\\[N+](=O)[O-])c1ccccc1", "target": "nerA (Agrobacterium radiobacter, UniProt O31246)", "test": "binding, absorbance", "endpoint": "Kd", "value": "730000 nM"}
{"SMILES": "CC(CNCc1cn(Cc2cc(Br)cc(Br)c2)c2ccccc12)CNc1cc(=O)c2ccccc2[nH]1 (stereo not drawn)", "target": "PFF0160c", "test": "enzyme activity, inhibitor, absorbance", "endpoint": "IC50", "value": "2720 nM"}
{"SMILES": "CCCC[C@@H]1NC(=O)[C@H](Cc2ccc(O)cc2)NC(=O)[C@@H]2CCCN2C(=O)[C@H](CC(=O)O)NC(=O)[C@H](C)NC(=O)[C@H](Cc2ccccc2)NC(=O)[C@@H]2CSCCC(=O)N3CN(CN(C3)C(=O)CCSC[C@H](NC(C)=O)C(=O)N[C@@H](CC(C)(C)C)C(=O)N3CCC[C@H]3C(=O)N[C@@H](CCC(=O)O)C(=O)N[C@H](CCCCNC(=O)CCc3cn(CCOCCOCCOCCN(CCOCCOCCOCCC(=O)N[C@H]4CSCCC(=O)N5CN6CN(C5)C(=O)CCSC[C@H](NC(=O)[C@@H](CC(=O)O)NC(=O)[C@H](Cc5cccc7ccccc57)NC(=O)[C@@H]5CCCN5C4=O)C(=O)N[C@@H](CCSC)C(=O)N[C@@H](CCCCNC(=N)N)C(=O)N[C@@H](CC(=O)O)C(=O)N[C@@H](Cc4c[nH]c5ccccc45)C(=O)N[C@@H](CO)C(=O)N[C@@H]([C@@H](C)O)C(=O)N4CCC[C@H]4C(=O)N4C[C@H](O)C[C@H]4C(=O)N[C@@H](Cc4c[nH]c5ccccc45)C(=O)N[C@H](C(N)=O)CSCCC6=O)CCOCCOCCOCCn4cc(CCC(=O)NCCCC[C@H]5NC(=O)[C@H](CCC(=O)O)NC(=O)[C@@H]6CCCN6C(=O)[C@H](CC(C)(C)C)NC(=O)[C@@H](NC(C)=O)CSCCC(=O)N6CN7CN(C6)C(=O)CCSC[C@H](NC(=O)[C@H](Cc6ccc(O)cc6)NC(=O)[C@@H]6CCCN6C5=O)C(=O)N[C@@H](Cc5ccccc5)C(=O)N[C@@H](C)C(=O)N[C@@H](CC(=O)O)C(=O)N5CCC[C@H]5C(=O)N[C@@H](Cc5ccc(O)cc5)C(=O)N[C@@H](CCCC)C(=O)NCCSCCC7=O)nn4)nn3)C(=O)N3CCC[C@H]3C(=O)N[C@@H](Cc3ccc(O)cc3)C(=O)N2)C(=O)CCSCCNC1=O", "target": "Nectin-4", "test": "binding, SPR", "endpoint": "Kd", "value": "2.8 nM"}
{"SMILES": "COC(=O)C1(c2ccc(C)cc2)CC1CN1CCC(O)(c2ccccc2)CC1 (stereo not drawn)", "target": "SIGMAR1", "test": "ligand displacement, radioligand", "endpoint": "Ki", "value": "18.7 nM"}
{"SMILES": "CCCCOc1ccccc1C(=O)NCc1csc(-c2ccccc2)n1", "target": "PFF0160c", "test": "enzyme activity, inhibitor, absorbance", "endpoint": "IC50", "value": "421 nM"}
{"SMILES": "FC(F)(F)c1ccc2c(c1)N(CCCN1CCN(CCCl)CC1)c1ccccc1S2", "target": "SIGMAR1", "test": "ligand displacement, radioligand", "endpoint": "Ki", "value": "580 nM"}
{"SMILES": "COc1nc(NCC(C)C)nc(Oc2ccc(=O)n(Cc3ccccc3)n2)n1", "target": "PFF0160c E182D", "test": "enzyme activity, inhibitor, absorbance", "endpoint": "IC50", "value": "4640 nM"}
{"SMILES": "CCCC[C@@H]1NC(=O)[C@H](Cc2ccc(O)cc2)NC(=O)[C@@H]2CCCN2C(=O)[C@H](CC(N)=O)NC(=O)[C@H](C)NC(=O)[C@H](Cc2ccccc2)NC(=O)[C@@H]2CSCCC(=O)N3CN(CN(C3)C(=O)CCSC[C@H](NC(C)=O)C(=O)N[C@@H](CC(C)(C)C)C(=O)N3CCC[C@H]3C(=O)N[C@@H](CCC(=O)O)C(=O)N[C@H](CCCCNC(=O)CCc3cn(CCOCCOCCOCCN(CCOCCOCCOCCC(=O)N[C@H]4CSCCC(=O)N5CN6CN(C5)C(=O)CCSC[C@H](NC(=O)[C@@H](CC(=O)O)NC(=O)[C@H](Cc5cccc7ccccc57)NC(=O)[C@@H]5CCCN5C4=O)C(=O)N[C@@H](CCSC)C(=O)N[C@@H](CCCCNC(=N)N)C(=O)N[C@@H](CC(=O)O)C(=O)N[C@@H](Cc4c[nH]c5ccccc45)C(=O)N[C@@H](CO)C(=O)N[C@@H]([C@@H](C)O)C(=O)N4CCC[C@H]4C(=O)N4C[C@H](O)C[C@H]4C(=O)N[C@@H](Cc4c[nH]c5ccccc45)C(=O)N[C@H](C(N)=O)CSCCC6=O)CCOCCOCCOCCn4cc(CCC(=O)NCCCC[C@H]5NC(=O)[C@H](CCC(=O)O)NC(=O)[C@@H]6CCCN6C(=O)[C@H](CC(C)(C)C)NC(=O)[C@@H](NC(C)=O)CSCCC(=O)N6CN7CN(C6)C(=O)CCSC[C@H](NC(=O)[C@H](Cc6ccc(O)cc6)NC(=O)[C@@H]6CCCN6C5=O)C(=O)N[C@@H](Cc5ccccc5)C(=O)N[C@@H](C)C(=O)N[C@@H](CC(N)=O)C(=O)N5CCC[C@H]5C(=O)N[C@@H](Cc5ccc(O)cc5)C(=O)N[C@@H](CCCC)C(=O)N[C@H](C(N)=O)CSCCC7=O)nn4)nn3)C(=O)N3CCC[C@H]3C(=O)N[C@@H](Cc3ccc(O)cc3)C(=O)N2)C(=O)CCSC[C@@H](C(N)=O)NC1=O", "target": "Nectin-4", "test": "binding, SPR", "endpoint": "Kd", "value": "1.9 nM"}
